Bioassay records from PubChem BioAssay.
H69AR growth 86K: blocks growth of human H69AR lung tumor cells | H69AR lung tumor viability, ATP luminescence, 72 h; stronger effect = lower value | viability, % at 10 µM | hit rate 6% among 85,000 | AID 598;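 active means viability at or below 40%; inactive means viability above 40%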;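 further: multidrug resistant small cell line overexpressing MRP-1 efflux transporter; 100% = mean luminescence of untreated control wells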
Fibroblast inh: blocks proliferation of human lung fibroblasts; AID 719; LL 47 human lung fibroblast viability, ATP luminescence; stronger effect = lower value; hit rate 1.1% among 85,000; viability, % at 10 µM;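 active means viability at or below 50% in the single dose screen; inactive means viability above 50%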;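 further: compound exposure lasted 72 h before the ATP readout; 100% = median luminescence of untreated cell-only wells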
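Signal: luminescent ATP detection, CellTiter-Glo; assay system: LL 47 human lung fibroblasts; input: 1,150 cells/well; incubation: overnight cell rest, 72 h compound treatment at 37 °C; measure: % viability versus median cells-only luminescence; medium: IMEM growth medium with 15% fetal bovine serum; dosing: compound addition at 0.1% DMSO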
Jurkat viability: cytotoxicity toward Jurkat cells; Jurkat E6.1 viability, ATP luminescence, 48 h; inhibition, % at 4 µM; hit rate 1.2% among 56,000; AID 463;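 active means inhibition above the mean inhibition of all tested compounds plus 3 SD, cut at about 28% in these data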
PTK2B oligo ant: antagonists of human Pyk2 oligomerization. Q14289. Q293 cells, Pyk2 FERM NanoBiT luminescence; stronger effect = lower value. z-score (the deposit names both 25 µM and 10 µM). hit rate 0.83% among 99,000. AID 1347419;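 active means Z-score of -3 or lower, scaled per plate to the spread of control and sample wells; inactive means z-score above -3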;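 further: negative z-score means lost luminescence so less FERM oligomerization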
Target sequence (Q14289 whole entry, looked up): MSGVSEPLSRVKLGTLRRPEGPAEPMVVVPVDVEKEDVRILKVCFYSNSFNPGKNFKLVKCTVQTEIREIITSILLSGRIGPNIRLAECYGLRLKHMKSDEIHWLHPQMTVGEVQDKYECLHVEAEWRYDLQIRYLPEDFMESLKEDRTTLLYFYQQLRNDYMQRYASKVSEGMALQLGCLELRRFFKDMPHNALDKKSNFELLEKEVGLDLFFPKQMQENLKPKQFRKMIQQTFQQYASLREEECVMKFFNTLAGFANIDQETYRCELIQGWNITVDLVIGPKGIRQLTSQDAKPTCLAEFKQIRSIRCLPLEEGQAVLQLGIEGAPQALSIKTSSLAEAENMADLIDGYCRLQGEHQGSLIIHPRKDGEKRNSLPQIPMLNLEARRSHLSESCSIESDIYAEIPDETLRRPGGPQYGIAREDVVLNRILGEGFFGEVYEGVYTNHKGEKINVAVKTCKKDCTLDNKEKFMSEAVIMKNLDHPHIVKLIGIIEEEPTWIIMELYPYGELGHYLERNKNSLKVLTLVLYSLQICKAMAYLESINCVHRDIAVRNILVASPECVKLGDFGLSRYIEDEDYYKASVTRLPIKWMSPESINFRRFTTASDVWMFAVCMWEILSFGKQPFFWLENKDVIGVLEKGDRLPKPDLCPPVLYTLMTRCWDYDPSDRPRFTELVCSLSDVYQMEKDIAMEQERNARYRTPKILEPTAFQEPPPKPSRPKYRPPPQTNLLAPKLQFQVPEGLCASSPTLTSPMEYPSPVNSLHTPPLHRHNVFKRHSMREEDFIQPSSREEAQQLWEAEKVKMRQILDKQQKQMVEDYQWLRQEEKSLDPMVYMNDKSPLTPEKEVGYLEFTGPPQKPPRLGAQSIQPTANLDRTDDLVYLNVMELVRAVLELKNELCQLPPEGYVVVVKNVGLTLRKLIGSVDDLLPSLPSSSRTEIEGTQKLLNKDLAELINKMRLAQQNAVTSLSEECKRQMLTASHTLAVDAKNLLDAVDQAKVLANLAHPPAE
HUVEC prolif 384: inhibitors of human endothelial cell proliferation | HUVEC proliferation, CellTiter-Glo luminescence, 72 h; stronger effect = lower value | viability, % at 10 µM (by protocol) | hit rate 1.1% among 86,000;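 active means viability at or below 30%; inactive means viability above 30%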;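 further: 100% = median luminescence of DMSO-only cell control wells on each plate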
F-actin modifier: alters cytoskeleton assembly in HUVEC cells | HUVEC TNFa F-actin phalloidin imaging, high content | hit rate 0.18% among 91,000 | AID 836 | inhibition, % at 2 µM;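 active means inhibition above the batch mean plus 3 SD and confirmed as a hit by visual image inspection, cut at about 30% in these data, passing the limit was not always enough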
Numbers without * were called inactive; x = not tested or not shown. Only some compounds are listed: those with a hit (about 6% of all), similar ones and a draw of the others.

SMILES	H69AR growth 86K	Fibroblast inh	Jurkat viability	PTK2B oligo ant	HUVEC prolif 384	F-actin modifier
CNC(=O)Cn1nc(C)c2ccccc2c1=O	88.4	100.1	-3.2	-0.46	96.3	-2.8
Cc1ccc(CNC(=O)CSc2nc3ccccc3c3nc(C)nn23)cc1	x	x	x	x	x	-9.7
COc1cccc(C(=O)Nc2ncc3c(n2)CC(c2ccc(OC)cc2OC)CC3=O)c1 (centres undefined)	17.5*	68.5	43.4*	-1.03	56.6	-24.0
Cc1cccc(N(C)c2cc(C)nc3nc(C)nn23)c1	23.2*	95.1	8.8	x	101.7	x
Cc1nc(-c2cccc(S(=O)(=O)N3CC(C)CC(C)C3)c2)cs1 (centres undefined)	89.0	106.0	x	-3.04*	113.7	x
CN(C)CCCN1c2ccccc2Sc2ccc(Cl)cc21	19.6*	43.5*	x	x	49.6	-12.3
CC1(C)Nc2ccc(O)cc2-c2c1ssc2=S	68.2	87.6	x	-1.43	26.8*	-12.9
Cc1ccccc1C(=O)NC1CCN(Cc2nnnn2C2CCCC2)CC1	90.0	95.8	x	0.24	89.9	3.0
Cc1c(C(=O)OCC2CCCO2)[nH]c2c1C(=O)CC(c1ccco1)C2 (centres undefined)	27.6*	56.9	77.7*	0	57.0	0.2
COc1ccc(-c2cc(C(=O)Nc3c(C)nn(Cc4ccc(Cl)cc4)c3C)no2)cc1	16.0*	54.3	x	1.05	41.9	-12.6
Nc1nc(CSc2nnnn2-c2ccccc2)nc(N2CCCc3ccccc32)n1	27.8*	96.2	2.7	-4.03*	69.7	8.9
CCn1c(SCC(=O)NC(=O)NCc2ccco2)nc2sc(C)c(C)c2c1=O	x	x	x	-0.56	x	-15.7
CC(=O)Oc1ccc(NC(=O)CSc2ccccc2)cc1	x	107.8	0.2	-0.06	87.9	1.4
CCCCCCNC(=O)C(C(=O)OCC)C1CCCCC1 (centres undefined)	74.0	106.2	-1.6	-0.2	104.9	-16.6
CC(C(=O)N(C1CC1)C1(C(=O)Nc2ccccc2)CCCC1)N1C(=O)c2ccccc2C1=O (centres undefined)	95.1	97.5	2.8	-0.73	108.3	x
COc1ccc(Cc2nnc3n2N=C(c2cc4ccccc4o2)CS3)cc1OC	35.0*	94.1	3.7	-0.82	82.1	1.6
COc1ccc(OCC(O)Cn2c(=N)n(Cc3ccccc3)c3ccccc32)cc1 (centres undefined)	82.4	60.3	11.8	2.26	73.2	-26.6
CC1(C)CC(=O)c2sc(NC(=O)c3ccco3)nc2C1	97.7	101.3	6.8	x	90.2	2.5
O=C(NC1CC1)C1CCCN1S(=O)(=O)c1ccc2ccccc2c1 (centres undefined)	18.3*	94.9	9.6	0.67	77.8	1.6
FC(F)(F)c1cnc(Nc2ccc(N3CCOCC3)cc2)c(Cl)c1	98.7	x	-4.6	0.18	116.9	-1.1
CC(=O)N(C(C)=O)C1=C(C#N)C2(CCCCC2)Cc2ccccc21	83.6	103.7	x	-0.41	99.6	11.9
CCOCCCn1c(=N)c(C(=O)Nc2cc(C)on2)cc2c(=O)n3ccccc3nc21	80.9	105.5	2.8	x	100.3	13.1
CC1Cc2ccccc2N1C(=O)CSc1nc2c(c(=O)n(C)c(=O)n2C)n1Cc1ccccc1 (centres undefined)	40.1	93.3	-2.7	-2.79	70.0	-0.7
CCCC1=Nc2cc(C(=O)NCCCOC(C)C)ccc2Sc2ccccc21	16.4*	50.1	x	-0.44	43.0	3.5
C=CCc1ccc(OCC(O)COc2ccc(CC=C)cc2OC)c(OC)c1	34.6*	99.5	x	-1.75	85.2	x
SMILES	H69AR growth 86K	Fibroblast inh	Jurkat viability	PTK2B oligo ant	HUVEC prolif 384	F-actin modifier
COC(=O)c1cc(NC(=O)c2ccc(Cn3cc(Cl)cn3)o2)cc(C(=O)OC)c1	2.7*	6.8*	10.4	-2.57	32.4	2.0
Cc1nc2ccc(Nc3nc4cc(S(=O)(=O)N5CCOCC5)ccc4o3)cc2s1	77.2	104.4	3.0	-1.49	89.0	10.6
COc1ccc(/C=N/NC(N)=S)cc1OC(=O)c1cccc2ccccc12	x	x	x	-0.95	x	-59.2
COc1ccc(C(=O)Nc2sc3c(c2C(=O)NCc2ccco2)CCCC3)cc1OC	35.7*	85.8	x	-1.17	67.1	-5.4
COCCOC(=O)c1c(C)nc(SCC(=O)Nc2cccc3ccccc23)c(C#N)c1-c1ccco1	11.3*	92.5	x	-2.28	55.8	-10.1
O=C(c1ccc2ncsc2c1)N1CCN(c2ccc(O)cc2)CC1	87.5	85.7	x	0	92.6	10.3
Cc1cccc(OCc2nnc(SCC(=O)Nc3ccc(C)c(Cl)c3)o2)c1	x	x	-10.0	0.59	x	-3.3
COc1ccc(-c2n[nH]c(C)c2-c2ccc(Cl)cc2)c(O)c1	48.2	66.0	x	-1.07	30.4	4.7
COC(=O)c1[nH]c2c(c1C)C(=O)CC(c1ccccc1)C2 (centres undefined)	19.1*	58.8	97.5*	0.25	46.4	4.7
Cc1cc(-c2nnc3n2N=C(c2ccc(-c4ccccc4)cc2)CS3)n[nH]1	3.9*	60.1	-1.3	-3.4*	28.2*	-0.8
CC(=O)N1CCc2cc(S(=O)(=O)NC(CC(C)C)C(=O)Nc3ccc4c(c3)OCCO4)ccc21 (centres undefined)	100.8	97.4	2.7	-0.35	105.0	x
CCOC(=O)c1ccc(N=c2sc(C(=O)OC)cc(=O)n2Cc2ccco2)cc1	1.3*	69.1	8.2	x	28.5*	x
Cc1onc(-c2c(F)cccc2Cl)c1C(=O)N1CCCc2ccccc21	18.7*	85.1	x	-0.75	62.9	-3.8
CCOc1cc(NC(=O)c2ccco2)c(OCC)cc1NC(=O)c1cc(OC)c(OC)c(OC)c1	65.5	96.7	1.8	0.35	90.3	-5.1
COc1cccc(C(=O)Nc2nnc(-c3ccc(F)cc3)o2)c1	36.7*	91.3	1.9	x	55.8	x
Cc1cccc(NC(=O)c2sc(Cl)nc2-c2ccccc2)c1	x	x	x	1.73	x	-2.0
Cc1cccc(N2C(=S)N=C(Nc3c(C)cccc3C)C23CCOC(C)(C)C3)c1 (centres undefined)	68.2	90.4	x	0.24	102.3	0.3
CC(C)C(NC(=O)COc1ccc2ccccc2c1)C(=O)N/N=C/C=C/c1ccccc1 (centres undefined)	x	x	x	1.12	x	14.4
C=C(C)C1Cc2c(C)nn(-c3cc(C)c4ccccc4n3)c2C1 (centres undefined)	82.3	96.3	x	x	92.1	5.1
CCC1C(=O)Nc2nc(-c3ccccc3)c(-c3ccccc3)n2N=C1C (centres undefined)	50.6	90.2	x	-0.53	101.0	x
Cc1ccc(CCNC(=O)C2CCC(=O)N2C(C)C)cc1 (centres undefined)	102.8	98.0	-6.3	-0.05	111.3	x
COCCNC(=O)C(=O)N/N=C/c1ccccc1C(F)(F)F	91.0	95.4	x	-0.17	85.8	4.5
CC(O)CNc1nc2c(c(=O)n(C)c(=O)n2C)n1Cc1cccc(Br)c1 (centres undefined)	x	91.5	27.7*	0.23	101.2	-28.8
O=C(NCc1cccnc1)c1c[nH]c2cc3c(cc2c1=O)OCCO3	79.9	88.6	94.4*	0.84	83.4	31.5
CN1CCN(c2nc3ccccc3nc2C(C#N)C(=O)OC2CCCCC2)CC1 (centres undefined)	19.4*	70.7	5.6	-2.07	3.7*	5.0
COc1cccc(CN2C(=O)C3(C(C#N)=C(N)OC4=C3C(=O)CCC4)c3ccccc32)c1 (centres undefined)	18.9*	20.4*	-1.6	0.42	4.0*	1.8
